MC4R ag barr: agonists of human melanocortin 4 receptor (MC4R) beta-arrestin; P32245; activation, % at 8.9 µM; 360,000 compounds, 0.98% hits; U2OS MC4R beta-arrestin complementation, luminescence; percent of melanotan II response, DMSO zero; AID 540308;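 active = activation above a per-plate cutoff, the mean activation of sample wells on that plate plus 3 SD, cut at about 8% in these data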
Target sequence (P32245 whole entry, looked up): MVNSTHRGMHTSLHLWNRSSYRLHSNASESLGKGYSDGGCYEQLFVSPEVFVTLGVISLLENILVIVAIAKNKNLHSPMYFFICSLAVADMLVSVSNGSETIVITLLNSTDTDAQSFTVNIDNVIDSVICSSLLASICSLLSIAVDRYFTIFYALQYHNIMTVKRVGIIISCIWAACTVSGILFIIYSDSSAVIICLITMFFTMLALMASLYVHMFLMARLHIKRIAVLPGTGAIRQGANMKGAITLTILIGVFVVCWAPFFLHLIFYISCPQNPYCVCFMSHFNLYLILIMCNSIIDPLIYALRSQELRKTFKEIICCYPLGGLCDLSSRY
MC4R antag cAMP: human MC4R antagonism in cAMP assay; P32245; MC4R-expressing cells, MTII-stimulated cAMP, LANCE TR-FRET; inhibition, % at 6.5 µM; 360,000 compounds, 0.48% hits;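 active = inhibition above its plate's cutoff, the mean of tested wells on that plate plus 3 SD, cut at about 29% in these data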
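System – human MC4R-expressing U2OS cells · Also added – Melanotan II · Dosing – one concentration, 6.5 µM nominal · Timing – 30-min compound, 1-h challenge, 1-h detection, room temperature · Measured by – Eu-cAMP/anti-cAMP TR-FRET, emission 671 nm · Replicates – singlicate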
Efflux pump inh: inhibitors of Candida antifungal efflux pumps expressed in yeast; inhibition, % at 10 µM; AID 485275; 330,000 compounds, 0.44% hits; S. cerevisiae Candida pump triplex, Nile Red efflux;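 active = plate passing quality check with inhibition over a set limit, or well fluorescence over plate mean plus 4 SD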;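 also: Nile Red retained in pooled yeast measured as flow cytometry median fluorescence; higher means more Nile Red kept so more efflux inhibition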
Calb FLC: C. albicans growth modulation with fluconazole. 300,000 compounds, 0.57% hits. growth inhibition, % (no concentration beside the values). C. albicans CaCi-2 + fluconazole, Alamar Blue growth, 48 h;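 active = growth inhibition above about 58% in most replicates, limit read from the data, passing the limit was not always enough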;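 also: all wells also contain fluconazole at 8 µg/ml as a sub-toxic cotreatment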
GalR3 antag: blocks the human galanin receptor 3; O60755; HEK293 GalR3-CNG cAMP membrane potential fluorescence; galR3 body fused to GalR1 C-terminus; inhibition, % at 3 µM; 360,000 compounds, 0.44% hits;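 active = inhibition above the screen-wide average plus 3 SD, cut at about 13% in these data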;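 also: forskolin and galanin both at EC90 stimulate the cells; cAMP rise reported by CNG channel membrane potential dye signal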
H9c2 TAG inh: reduces triacylglycerol accumulation in H9c2 cells; inhibition, % at 12.5 µM; Nile Red lipid (TAG) fluorescence; cells loaded with 200 µM oleic acid; 230,000 compounds, 0.66% hits; AID 651582;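 active = pattern-corrected inhibition of lipid staining of at least 50% with the nuclear-stain viability signal not falling by more than 50%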
Yeast cmpd fluor: counter-screen for efflux pump inhibitors: compound fluorescence. S. cerevisiae AD/pABC3, flow cytometry. shares compounds with Efflux pump inh. 1,700 compounds, 4% hits. fluorescence ratio to DMSO, % at 10 µM;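 active = fluorescence ratio to DMSO above its plate's cutoff, the plate mean ratio plus 5 SD, cut at about 210% in these data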;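 also: unstained yeast with no Nile Red so the signal is compound autofluorescence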
Mdr1 pump inh: Candida Mdr1 efflux pump inhibition. shares compounds with Efflux pump inh. S. cerevisiae AD/CaMDR1, Nile Red efflux, flow cytometry. inhibition, % at 10 µM. 1,700 compounds, 1% hits. AID 588518; in the data active = inhibition above about 26%;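 also: higher means more Nile Red retained so more efflux inhibition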
CaCdr2 efflux inh: Candida Cdr2 efflux pump inhibition; AID 588520; S. cerevisiae AD/CaCDR2, Nile Red retention, flow cytometry; shares compounds with Efflux pump inh; Nile Red retention ratio vs DMSO, % at 10 µM; 1,700 compounds, 4% hits; in the data active = Nile Red retention ratio vs DMSO above about 190%;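 also: higher ratio means more blocking of Cdr2 efflux of the dye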
Cdr1 pump inh: Candida Cdr1 efflux pump inhibition; shares compounds with Efflux pump inh; S. cerevisiae AD/CaCDR1, Nile Red efflux, flow cytometry; inhibition, % at 10 µM; 1,700 compounds, 1% hits;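 active = inhibition above the screen-wide mean plus twice its standard deviation, cut at about 32% in these data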
Large screens that a line does not name were inactive (follow-up assays come after a bar, where shown). Shown are actives, neighbours in structure and some others; about 2.9% of the full set was active somewhere.

COc1ccc2nc(NC(=O)c3ccoc3C)sc2c1	Efflux pump inh 7.5 (no result: H9c2 TAG inh) | Yeast cmpd fluor inactive | Mdr1 pump inh inactive | CaCdr2 efflux inh inactive | Cdr1 pump inh inactive
COc1ccc(NC2CC(=O)N(c3cc([N+](=O)[O-])ccc3C)C2=O)cc1 (configuration not stated)	Efflux pump inh 1.1 | Yeast cmpd fluor inactive | Mdr1 pump inh inactive | CaCdr2 efflux inh inactive | Cdr1 pump inh inactive
CC1=C(C(=O)N(C)C)CC(CC(=O)NCCc2ccccn2)C(=O)N1CCCN1CCCC1=O (configuration not stated)	none (no result: Efflux pump inh, Calb FLC)
CCOC(=O)C1NN=C(C(=O)c2ccccc2)C1c1ccc(OC)cc1 (configuration not stated)	Efflux pump inh 1.4 (no result: H9c2 TAG inh) | Yeast cmpd fluor inactive | Mdr1 pump inh inactive | CaCdr2 efflux inh inactive | Cdr1 pump inh inactive
Cc1cc(C2CC(=O)Nc3ccccc3S2)c(C)s1 (configuration not stated)	none | Yeast cmpd fluor inactive | Mdr1 pump inh inactive | CaCdr2 efflux inh inactive | Cdr1 pump inh inactive
N#C/C(=C\c1cn(Cc2ccccc2C#N)c2ccccc12)C(=O)NCc1cccs1	none (no result: MC4R ag barr, MC4R antag cAMP, H9c2 TAG inh)
CC(=O)c1c(N2CCN(C)CC2)[nH]c(-c2ccccc2)nc1=S	Efflux pump inh 1.5 (no result: H9c2 TAG inh) | Yeast cmpd fluor inactive | Mdr1 pump inh inactive | CaCdr2 efflux inh inactive | Cdr1 pump inh inactive
Cc1ccc(-n2nc3c(=O)n(CCCC(=O)NCc4ccc(C)o4)nc(C)c3c2C)cc1	none (no result: H9c2 TAG inh) | Yeast cmpd fluor inactive | Mdr1 pump inh inactive | CaCdr2 efflux inh inactive | Cdr1 pump inh inactive
C/C(=N\Nc1ccc([N+](=O)[O-])cc1)c1cccc(N)c1	none (no result: H9c2 TAG inh)
CC1CCN(C(=O)c2ccc(S(=O)(=O)Cc3ccccc3F)c([N+](=O)[O-])c2)CC1	Efflux pump inh 5.8 (no result: H9c2 TAG inh) | Yeast cmpd fluor inactive | Mdr1 pump inh inactive | CaCdr2 efflux inh inactive | Cdr1 pump inh inactive
COc1nc(Cl)cn(-c2ccc(C)cc2)c1=O	none (no result: H9c2 TAG inh)
CC1(C(=O)NCc2ccc(F)c(F)c2)Cc2c(-c3ccccc3)ccnc2O1 (configuration not stated)	none (no result: Efflux pump inh, Calb FLC, GalR3 antag)
COc1ccc(-c2cc(NC=O)c3ncc(-c4cccc(C(=O)NCCN(C)C)c4)n3c2)c(OC)c1	none (no result: Efflux pump inh, Calb FLC)
O=C(COC(=O)[C@@H]1CCCN1S(=O)(=O)c1ccc(Cl)cc1)NC1CCS(=O)(=O)C1 (some centres not stated)	none
CCOC(=O)C1(C)CCCCCN1C(=O)c1ccccc1F (configuration not stated)	none (no result: Efflux pump inh, Calb FLC)
C[C@@H]1CN([C@@H](C)CO)C(=O)c2cc(Br)cnc2O[C@@H]1CN(C)S(C)(=O)=O	none (no result: Efflux pump inh, Calb FLC)
COc1cc(C)ccc1OCC(=O)Nc1nnc(C2CC2)s1	none (no result: Calb FLC) | Yeast cmpd fluor inactive | Mdr1 pump inh inactive | CaCdr2 efflux inh inactive | Cdr1 pump inh inactive
Cc1ccc(NC(=O)COC(=O)C2=COCCO2)c([N+](=O)[O-])c1	none
CCOC(=O)c1c(/N=C/N(C)C)sc(/C=N/Nc2ccccc2)c1-c1ccc(Cl)cc1	Efflux pump inh 0.6 (no result: H9c2 TAG inh) | Yeast cmpd fluor inactive | Mdr1 pump inh inactive | CaCdr2 efflux inh inactive | Cdr1 pump inh inactive
COC(=O)[C@H](CCSC)NC(=O)NCc1ccccn1	Efflux pump inh 0.8 (no result: H9c2 TAG inh) | Yeast cmpd fluor inactive | Mdr1 pump inh inactive | CaCdr2 efflux inh inactive | Cdr1 pump inh inactive
O=C(OC1CCOC1=O)c1cc(-c2ccccc2)nc2ccccc12 (configuration not stated)	none
CC(=O)NC1=NC(=O)/C(=C/c2cc(C)n(-c3ccc(NC(C)=O)cc3)c2C)S1	Efflux pump inh 1.4 | Yeast cmpd fluor inactive | Mdr1 pump inh inactive | CaCdr2 efflux inh inactive | Cdr1 pump inh inactive
